# T cruzi inh: blocks replication of Trypanosoma cruzi; T. cruzi beta-gal in NIH3T3, luminescence, 90 h; AID 1885; inhibition, % (test concentration not listed); 300,000 tested, 1.4% active;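 active means mean inhibition across valid replicates above about 55%, limit read from the data; inconclusive means mean below that limit but half or more replicates reach it; inactive means mean below it, under half of replicates reach it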;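 further: signal also drops with host cell toxicity which is not excluded here; higher percent means less beta-gal luminescence so fewer parasites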
#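 Read-out: Parasite load inhibition, % | Test system: Mouse NIH/3T3 fibroblasts infected with β-gal-expressing T. cruzi Tulahuen C4 | Amount: 5,000 cells/well | Medium: DMEM, 2% fetal bovine serum | Signal: GalScreen β-gal luminescence, detergent lysis, 60 min | Timing: 3 h attach, ≥90 h co-culture | Also added: Tulahuen C4 trypomastigotes, 5000/well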
# PolyA inhibitor: blocks polyadenylation in yeast reporter cells; S. cerevisiae SKY197-pL101 polyadenylation reporter, beta-gal luminescence; efflux-impaired pdr1/pdr3 knockout yeast; score 100 = 6 SD above DMSO; activity score, % at 12 µM; 300,000 tested, 0.02% active;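 active means lowest replicate activity score at least 50, where 100 means six control SD above control mean; inconclusive means lowest score under 50 but half or more replicates reach 50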;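 further: yeast exposed to compound for 9 h at 30 °C; higher score means more reporter readthrough which indicates perturbed polyadenylation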
# L major viab: reduces viability of Leishmania major promastigotes; resazurin fluorescence viability; inhibition, % at 10 µM; 200,000 tested, 9% active; in the data active means inhibition above about 50%;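 further: promastigotes grown with compound for 44 hours at 28 °C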
# Calb FLC: affects C. albicans growth with fluconazole. 300,000 tested, 0.57% active. AID 1979. C. albicans CaCi-2 + fluconazole, Alamar Blue growth, 48 h. growth inhibition, % (test concentration not listed);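 active means growth inhibition above about 58% in most replicates, limit read from the data, passing the limit was not always enough; inconclusive means exactly half the replicates above a set limit; inactive means most replicates below a set limit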;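 further: all wells also contain fluconazole at 8 µg/ml as a sub-toxic cotreatment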
# NALP1 yeast inh: NALP1 inhibition. S. cerevisiae NALP1/ASC/caspase-1 growth, X-gal OD620, 72 h. inhibition, % at 10 µM. 280,000 tested, 0.61% active. AID 2071; in the data active means inhibition mostly above about 24%, no sharp cut-off; inactive means mostly below about 32%
# NALP3 yeast inh: inhibitors of NALP3 inflammasome in yeast; inhibition, % at 10 µM; 330,000 tested, 0.39% active; Yeast reconstituted NLRP3/ASC/caspase-1, beta-gal luminescence, 24 h;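 active means inhibition of 50% or more; inactive means inhibition below 50%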
# Lmaj promast 1uM: inhibitors of Leishmania major promastigote growth, repeat at 1 uM. inhibition, % at 1 µM. L. major promastigote growth, resazurin fluorescence, 48 h. 1,100 tested, 13% active. shares compounds with L major viab;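 active means inhibition above about 50% in both repeat tests, limit read from the data; inconclusive means one repeat under the set limit, the other over it; inactive means both repeats under the set limit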
# A number is an active result; i = inactive; ? = inconclusive; nt = no result shown; ! = a repeat was not active. This excerpt belongs to a sample that is enriched for hits.
SMILES,T cruzi inh,PolyA inhibitor,L major viab,Calb FLC,NALP1 yeast inh,NALP3 yeast inh,Lmaj promast 1uM
O=C(NNc1ccccc1)C(=O)NNS(=O)(=O)c1ccc([N+](=O)[O-])cc1,61,i,89,i,i,i,i
COc1ccc2nc(-c3ccccc3)[nH]c2c1,i,i,69,i,i,i,i
OCCN1CCN(C(=S)c2ccc(Br)cc2)CC1,i,i,68,i,i,i,i
CCc1ccc(C2c3[nH]c4ccccc4c3CCN2C(=O)CN2CCN(CC)CC2)cc1 (stereo unspecified),i,i,75,i,i,i,i
COc1ccc(OC)c(S(=O)(=O)Nc2ccc(Oc3ccccc3)cc2)c1,i,i,67,i,i,i,i
Cc1nn2c(nc(N3CCOCC3)c3ccccc32)c1C=C(C#N)C#N,i,i,i,i,i,i,nt
COc1ccc(-c2nn(-c3ccccc3C)cc2CNCCc2cnc[nH]2)cc1F,i,i,96,i,i,i,i
c1ccc(CNc2nc(-c3cccnc3)nc3ccccc23)cc1,i,i,nt,i,i,i,nt
CCn1c(C(=O)NCc2cccnc2)cc2sc(Cl)cc21,62,i,81,i,i,i,i
CC(C)Oc1cccc(C(=O)NC(=S)N2CCN(c3ccc(C(F)(F)F)cc3[N+](=O)[O-])CC2)c1,i,i,i,i,i,i,nt
O=c1c2ccccc2oc2ccc(Oc3ccccc3)cc12,i,i,nt,i,i,i,nt
O=C(COC(=O)c1ccc2c(c1)OCO2)Nc1nc(-c2ccccc2)cs1,i,i,i,i,i,i,nt
COc1ccc(CCN(C)CCC(=O)Nc2cccc(C)c2)cc1OC,i,i,nt,i,i,i,nt
Cc1cc(NS(=O)(=O)c2cn(C)nc2C)no1,i,i,nt,nt,i,i,nt
Cc1[nH]c2ccccc2c1NC(=O)CN1CCN(c2cccc(C(F)(F)F)c2)CC1,nt,nt,i,nt,i,i,nt
CCCC1CCC(c2ccc(C(N)=O)cc2)CC1 (stereo unspecified),i,i,i,i,i,i,nt
CC(C)=N/N=C(\c1cccc([N+](=O)[O-])c1)C12CN3CN(CN(C3)C1)C2,i,i,51,i,i,i,i
CN(Cc1ccccc1)C(=O)CC(c1ccccc1)c1cc(Cl)ccc1O (stereo unspecified),nt,i,81,i,i,i,i
COc1cc(S(=O)(=O)N2CCOCC2)ccc1NC(=O)COC(=O)c1ccccn1,i,i,i,i,i,i,nt
Nc1ccc(C(=O)N2CCN(S(=O)(=O)c3ccc(Cl)s3)CC2)cc1[N+](=O)[O-],i,i,nt,i,nt,i,nt
Cc1ccc(NC(=O)c2cc(-c3ccc4c(c3)OCO4)on2)cc1,i,i,nt,i,i,i,nt
CN(C)CCNc1c2c(c(C#N)c3nc4ccccc4n13)CCCC2,62,i,54,?,i,i,i
CC1CCCN(Cc2cnc(Cl)s2)C1 (stereo unspecified),i,i,i,i,i,i,nt
CN(C)c1ccc(Nc2nc(N)c3ccccc3n2)cc1,i,i,nt,i,i,i,nt
COc1ccccc1NC(=O)Cn1nc(-c2ccc(Cl)cc2)c2ccccc2c1=O,i,i,68,i,i,i,i
SMILES,T cruzi inh,PolyA inhibitor,L major viab,Calb FLC,NALP1 yeast inh,NALP3 yeast inh,Lmaj promast 1uM
CC(C)(C)c1nn(-c2ccccc2)c2nc(Cl)c(C=O)cc12,i,i,96,i,i,i,i
N#Cc1cc(Oc2cccc3cccnc23)c(-n2nnc3ccccc32)cc1C#N,57,i,69,i,i,i,i
CCCCS(=O)(=O)/C=C\C=C/S(=O)(=O)CCCC,i,i,101,i,126,i,94
CC(=O)Nc1ccc(/C=C2\CCc3ccccc3C2=O)cc1,i,i,nt,i,i,i,nt
O=C1c2[nH]nc(-c3ccccc3O)c2C(c2cccc(Cl)c2)N1CC1CCCO1 (stereo unspecified),i,i,i,i,i,i,nt
Cc1ccc(NC2(c3nnnn3-c3c(C)cccc3C)CCCCC2)cc1,i,i,97,i,i,i,i
c1ccc2c(CSCCc3ccncc3)cccc2c1,i,i,99,i,i,i,i
O=C(NCCNc1ccc([N+](=O)[O-])cc1)c1cccc(Br)c1,i,i,i,i,i,i,nt
c1cnc2c(c1)ccc1cccnc12,55!,i,100,110,54!,i,52!
c1ccc(OCc2nc3ccccc3s2)cc1,i,i,i,i,i,i,nt
COc1ncnc2sc(-c3ccccc3)cc12,i,i,i,i,i,i,nt
Cn1c(-c2ccc(Cl)nc2)nc2cc(Cl)ccc21,i,i,nt,i,i,i,nt
CCN(CC)S(=O)(=O)c1ccc2c(c1)nc(CCC(=O)OCC(=O)Nc1c(F)cccc1F)n2C,i,i,i,i,i,i,nt
O=[N+]([O-])c1ccc(Cl)c(/C=N/n2c(-c3ccncc3)n[nH]c2=S)c1,i,i,nt,i,nt,i,nt
O=C(N/C=N/OCc1cccc(C(F)(F)F)c1)N1OC[C@@H]2COc3ccc4ccccc4c3[C@@H]21,i,i,92,i,i,i,i
S=c1[nH]nc(-c2cc(-c3ccco3)[nH]n2)n1-c1cccc2ccccc12,i,i,98,?,i,i,i
NC1=NC2=C(CCCC2)C2(CCCCC2)S1,i,i,54,i,i,i,i
Cc1ccc(S(=O)(=O)N/N=c2\oc3ccccc3cc2C(=O)Nc2cccc(C)c2)cc1,i,i,71,i,i,i,i
COc1ccc(C2C(C#N)=C(N)N(c3sc4c(c3C#N)CCCC4)C3=C2C(=O)CC(C)(C)C3)cc1OC (stereo unspecified),i,i,i,i,i,i,nt
O=C(NNc1ccc([N+](=O)[O-])cc1)Nc1ccccc1,i,i,nt,i,i,i,nt
Cc1cc(C(c2nnnn2Cc2ccccc2)N2CCOCC2)c(C)n1-c1ccc2c(c1)OCO2 (stereo unspecified),i,i,61,i,i,i,i
c1ccc2c(c1)CCOC2CNCCCN1CCCCC1 (stereo unspecified),i,i,56,i,i,nt,i
C1CCC(OCCN2CCN(CCOC3CCCCC3)CC2)CC1,55,i,95,i,39,i,i
C=CCNC(=S)NNC(=O)c1ccc(OCCC)cc1,i,i,i,i,i,i,nt
Cc1nnc(Nc2ccccn2)c2ccccc12,i,i,70,i,i,i,90
SMILES,T cruzi inh,PolyA inhibitor,L major viab,Calb FLC,NALP1 yeast inh,NALP3 yeast inh,Lmaj promast 1uM
Cn1c(-c2ccc(C=O)s2)nc2c3ccccc3c3ccccc3c21,i,i,68,i,32,i,i
O=C(N/N=C/c1ccco1)c1cc([N+](=O)[O-])cc([N+](=O)[O-])c1,i,i,97,i,i,i,i
CCOc1ccc(S(=O)(=O)NNS(=O)(=O)c2ccc(C)cc2C)cc1,i,i,nt,i,i,i,nt
CC(=O)CCSc1nnc(-c2cccc(S(=O)(=O)N3CCOCC3)c2)o1,i,i,nt,i,nt,i,nt
O=C1C=C(NCCOC23CC4CC(CC(C4)C2)C3)C2(CCCCC2)O1,i,i,86,i,i,i,i
Cc1ccccc1C(=O)c1cccn1CC(=O)NCCC1=CCCCC1,i,i,i,i,i,i,nt

# Bioassay records as filed in PubChem.
